Sampled rows, rich in hits. Any-hit rate of the full collection: about 3.1%.
rCAG binder-1: binds r(CAG) RNA repeats | r(CAG) RNA repeat, TO-PRO-1 dye displacement fluorescence | inhibition, % at 3 µM | hit rate 1.3% among 370,000;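 active = inhibition above the plate cutoff, the mean of all test compounds on that plate plus 3 SD, cut at about 35% in these data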;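 also: 0% = DMSO alone and 100% = 100 µM mitoxantrone as full dye displacement; higher means more dye released from RNA so lower well fluorescence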
ATG4B inh: blocks human ATG4B protease cleavage of LC3 substrate; Q9Y4P1; ATG4B cleavage of LC3-PLA2, NBD-HPC fluorescence, 1 h; inhibition, % at 8.33 µM; hit rate 0.51% among 340,000; in the data active = inhibition above about 40%
UHRF1 MBD2 ctr: blocks human UHRF1 binding to methylated DNA; hit rate 0.75% among 370,000; AID 687016; inhibition, % at 4.4 µM; Q96T88; UHRF1 binding to methylated oligo, TR-FRET; in the data active = inhibition above about 21%;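 also: UHRF1 SRA domain binding a hemimethylated CpG hairpin DNA probe; 0% = median of test compound wells and 100% = reference inhibitor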
Target sequence (Q96T88 whole entry, looked up, the tested form may be a part): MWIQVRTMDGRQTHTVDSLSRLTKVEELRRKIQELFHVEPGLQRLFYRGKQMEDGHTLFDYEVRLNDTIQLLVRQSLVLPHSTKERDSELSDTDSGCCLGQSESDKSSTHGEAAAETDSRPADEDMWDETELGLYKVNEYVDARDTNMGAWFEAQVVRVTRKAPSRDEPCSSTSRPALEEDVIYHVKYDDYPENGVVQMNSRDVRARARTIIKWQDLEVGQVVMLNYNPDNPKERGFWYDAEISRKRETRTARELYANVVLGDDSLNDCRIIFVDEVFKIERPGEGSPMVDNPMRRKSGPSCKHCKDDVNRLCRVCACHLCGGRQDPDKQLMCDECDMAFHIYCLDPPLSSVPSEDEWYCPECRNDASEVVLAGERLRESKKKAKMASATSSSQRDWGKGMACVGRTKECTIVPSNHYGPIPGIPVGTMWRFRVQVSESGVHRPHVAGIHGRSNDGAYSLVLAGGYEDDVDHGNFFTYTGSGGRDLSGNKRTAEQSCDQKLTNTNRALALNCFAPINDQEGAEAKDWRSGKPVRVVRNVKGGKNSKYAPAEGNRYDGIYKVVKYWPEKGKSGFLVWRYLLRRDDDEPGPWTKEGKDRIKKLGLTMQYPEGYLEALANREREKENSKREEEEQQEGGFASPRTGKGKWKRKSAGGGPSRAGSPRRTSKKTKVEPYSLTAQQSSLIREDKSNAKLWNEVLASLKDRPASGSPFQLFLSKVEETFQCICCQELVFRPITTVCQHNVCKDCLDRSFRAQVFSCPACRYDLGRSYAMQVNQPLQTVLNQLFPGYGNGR
MBD2 inh: inhibitors of human MBD2 binding to methylated oligonucleotide; TR-FRET; inhibition, % at 4.4 µM; hit rate 0.31% among 370,000; AID 686964; in the data active = inhibition above about 13%
LEDGF integ inh: blocks HIV-1 LEDGF/p75-dependent DNA integration; TR-FRET IN-LEDGF/p75 DNA integration, Eu/Cy5; inhibition, % at 3.7 µM; hit rate 0.64% among 370,000; AID 743269;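 active = inhibition above the screen-wide mean plus 3 SD, cut at about 13% in these data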;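 also: signal is the Cy5 over europium emission ratio at 671 and 618 nm; 0% = plate median of compound wells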
CSN deneddyl inh: blocks human CSN-mediated cullin deneddylation. Q92905. Purified CSN, SCF-Nedd8-OG deneddylation, fluorescence polarization. inhibition, % at 12.5 µM. hit rate 0.38% among 360,000. AID 651999;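 active = pattern-corrected inhibition above about 35%, with an unprinted fluorescence ratio check between 0.5 and 1.5, limit read from the data, passing the limit was not always enough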;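 also: 0% = enzyme with substrate and 100% = substrate without enzyme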
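Test system: purified human Csn5 enzyme expressed in HEK293T cells. Amount: 0.24 nM enzyme. Reagent: SCFSkp2-Nedd8OG substrate at 10 nM final. Schedule: 90 min incubation of compound, enzyme and substrate at room temperature. Detection: fluorescence polarization. Read-out: % inhibition of substrate cleavage by Csn5.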
rCAG binder conf: r(CAG) RNA repeat binding, confirmation; AID 652065; shares compounds with rCAG binder-1; inhibition, % at 3 µM; hit rate 70% among 4,300; TO-PRO-1 dye displacement fluorescence;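 active = inhibition above a per-plate cutoff, the mean inhibition of sample wells plus 3 SD, cut at about 35% in these data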;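 also: loss of TO-PRO-1 fluorescence as compound displaces dye from 1x1 AA loop RNA; 0% = DMSO only wells and 100% = 100 µM mitoxantrone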
dCAG dye counter: counter-screen for rCAG RNA binders: DNA CAG dye complex inhibitors | shares compounds with rCAG binder-1 | d(CAG) DNA oligo TO-PRO-1 dye displacement, fluorescence | inhibition, % at 3 µM | hit rate 94% among 4,300;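 active = inhibition above its plate's cutoff, the mean test-well inhibition plus 3 SD, cut at about 4.8% in these data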;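 also: 0% = DNA dye mix with DMSO and 100% = 100 µM mitoxantrone; hits displace the dye from DNA and so lower well fluorescence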
DNA CAG DR: counter-screen for rCAG binders: inhibitors of DNA CAG TO-PRO-1 complex | AID 686960 | shares compounds with rCAG binder-1 | hit rate 20% among 250 | DNA CAG/GTC duplex TO-PRO-1 dye displacement fluorescence | IC50, µM; in the data active = IC50 below about 10 µM
dCAG DNA bind: inhibits DNA CAG/GTC TO-PRO-1 complex, rCAG binder counter-screen; shares compounds with rCAG binder-1; d(CAG) DNA duplex TO-PRO-1 dye displacement, fluorescence; IC50, µM; hit rate 80% among 30; AID 720649
rCAG binder-2: molecules binding r(CAG) RNA repeats, late stage dose response | hit rate 100% among 30 | IC50, µM | shares compounds with rCAG binder-1 | r(CAG) RNA TO-PRO-1 dye displacement, fluorescence
Starred values were filed as active, the others as inactive; · = no result shown. Unless noted, no rule for the calls is given here.

SMILES	rCAG binder-1	ATG4B inh	UHRF1 MBD2 ctr	MBD2 inh	LEDGF integ inh	CSN deneddyl inh	rCAG binder conf	dCAG dye counter	others
CCOc1cccc(/C=N/NC(=S)Nc2ccccc2[N+](=O)[O-])c1O	35*	3	-9	1	-2	-1	35*	15*
CCCc1cc(=O)[nH]c(SCC(=O)Nc2nc(-c3ccccc3)cs2)n1	45*	4	3	1	0	-4	56*	19*
CCOC(=O)c1c(NS(C)(=O)=O)sc2c1CCC(C)C2 (stereo unspecified)	48*	0	4	10	3	2	18	8.0*
CC(c1ccccc1)N1CC[C@H]2C=CC[C@@H](C(=O)Nc3ccc(F)c(F)c3)[C@H]2C1=O (stereo partly specified)	·	·	-1	-2	-1	·	·	·
O=[N+]([O-])c1ccccc1C=Nn1c(-c2cc(-c3ccccc3)n[nH]2)n[nH]c1=S	47*	·	3	0	-5	·	53*	19*
COc1ccccc1-n1c(SCC(=O)Nc2ccccc2C)nc(O)cc1=O	40*	3	1	-6	-1	-7	7	5.9*
Cc1ccc2c(c1)C(CS(=O)(=O)NCc1ccccc1)NC2 (stereo unspecified)	9	·	-4	-2	-5	·	·	·
COC(=O)[C@H]1C[C@@]2(N3CCCCC3)c3ccccc3N[C@H]2N1S(=O)(=O)c1ccc(C)cc1	5	·	0	3	-3	·	·	·
C=CCNC(=O)N1CCN(Cc2nc3ccccc3c(=O)[nH]2)CC1	0	·	1	-2	-1	·	·	·
Cc1cc(C)cc(N(CC(=O)Nc2ccc(C)cc2Cl)S(=O)(=O)c2c(C)[nH]c(=O)[nH]c2=O)c1	40*	7	0	4	0	-2	54*	17*
CCCCC1CC(CSc2ncn[nH]2)OC1=O (stereo unspecified)	-1	-14	-2	2	1	2	·	·
O=C(CCCOc1ccccc1)N1CCN(S(=O)(=O)c2ccc(Cl)cc2)CC1	1	-5	1	1	1	2	·	·
S=c1[nH]nc(-c2ccncc2)n1/N=C/C(Cl)=C\c1ccccc1	39*	-1	-5	3	1	12	32	9.5*
COc1ccc(NC(=O)c2ccccc2-c2ccccc2C(=O)O)cc1	2	-5	2	2	-5	0	·	·
CCOC(=O)c1[nH]ncc1CN1CCCC(C(=O)c2ccc(SC)cc2)C1 (stereo unspecified)	-6	22	3	-6	1	-11	·	·
COc1ccccc1-n1c(SCC(=O)O)nc2c(sc(=S)n2-c2ccc(C)c(C)c2)c1=O	48*	-2	-1	-2	3	-5	72*	33*	DNA CAG DR=>30
O=C(N/N=C/c1ccc([N+](=O)[O-])o1)c1sc2ccccc2c1Cl	36*	8	-3	-1	0	19	39*	18*
C#CCNC(=O)C[C@H]1C[C@@]2(C(=O)OC)C(=C[C@H](C3CCCC3)O[C@@H]2C)N(CCC2=CCCCC2)C1=O	6	·	4	2	-4	·	·	·
CCOC(=O)[C@]12CCCC=C1N(CCCOC)C(=O)[C@@H]2CC(=O)NCc1cccs1	-1	·	0	4	4	·	·	·
CCC(C)NC(=O)CSc1nc2c(sc(=S)n2-c2cc(Cl)ccc2OC)c(=O)[nH]1 (stereo unspecified)	46*	4	0	0	4	3	38*	8.5*
CC1CCCCC1NC(=O)C(=O)NCC1CCCO1 (stereo unspecified)	56*	-4	4	2	-1	-3	1	-2
COc1ccc(-c2[nH]nc3c2C(c2ccccc2OC(=O)N2CCOCC2)C(C#N)=C(N)O3)cc1 (stereo unspecified)	0	-4	18	11	-2	0	·	·
O=C(COC(=O)Cc1ccsc1)NCc1ccc(Cl)cc1	-4	-1	0	5	-4	2	·	·
O=C(Nc1cc(S(=O)(=O)N2CCOCC2)ccc1O)c1ccc(S(=O)(=O)N2CCCCC2)cc1	40*	-6	-1	-4	2	2	37*	10*
N/C(=N\N=C\c1ccnc2ccccc12)SC1CC(=O)N(c2ccc(Br)cc2)C1=O (stereo unspecified)	23	2	0	1	2	1	·	·
CSc1ccc(/C=C(\C(=O)O)c2ccc(S(=O)(=O)N3CCCCC3)s2)cc1	59*	-5	4	-3	8	2	55*	20*
COC(=O)c1cc2c(c3c4cc(C)ccc4n(S(=O)(=O)c4ccc(OC)cc4)c13)C(=O)N(Cc1ccccc1OC)C2	14	·	-1	6	0	·	·	·
CC(C)(C)c1ccc(N/N=C(\C#N)S(=O)(=O)C(C)(C)C)cc1	36*	-10	0	-7	0	3	50*	19*
Cc1nc(-c2ccccc2)sc1C(=O)NS(=O)(=O)c1ccc(CN2CCN(c3ccccc3)CC2)cc1	83*	·	4	-1	3	3	81*	45*

Assay outcomes as filed in PubChem.
